High-throughput results (PubChem BioAssay)
M4 ag: agonists of human muscarinic M4 receptor (CHRM4) | CHO-K1 hM4/Gqi5, Fluo-8 calcium fluorescence; vehicle 0%, full acetylcholine response 100% | activation, % at 3 µM | 360,000 tested, 0.14% active | AID 624127;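 active = activation above the run mean over all test wells plus 3 SD, cut at about 32% in these data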;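 also: peak over basal fluorescence ratio per well then scaled between controls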
Target sequence (P08173 whole entry, looked up): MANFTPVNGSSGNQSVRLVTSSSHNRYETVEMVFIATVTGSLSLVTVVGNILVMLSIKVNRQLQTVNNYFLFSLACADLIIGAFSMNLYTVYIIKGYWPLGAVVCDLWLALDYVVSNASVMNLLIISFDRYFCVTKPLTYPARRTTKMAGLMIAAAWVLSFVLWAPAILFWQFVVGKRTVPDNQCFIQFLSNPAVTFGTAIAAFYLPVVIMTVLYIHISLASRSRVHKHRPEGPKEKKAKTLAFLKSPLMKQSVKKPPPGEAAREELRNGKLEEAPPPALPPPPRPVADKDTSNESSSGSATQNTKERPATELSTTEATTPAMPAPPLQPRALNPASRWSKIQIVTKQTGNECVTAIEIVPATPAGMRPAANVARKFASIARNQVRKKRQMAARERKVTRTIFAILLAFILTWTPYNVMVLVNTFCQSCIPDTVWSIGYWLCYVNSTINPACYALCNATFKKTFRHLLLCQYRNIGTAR
CHRM5 agonist: agonists of human muscarinic M5 receptor (CHRM5). P08912. CHO-K1 hM5 cells, Fluo-8 calcium fluorescence; 0% DMSO wells, 100% maximal acetylcholine response. activation, % at 3 µM. 360,000 tested, 0.19% active;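 active = activation above the run's mean over test compounds plus 3 SD, cut at about 23% in these data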;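 also: signal is peak over basal fluorescence ratio across the kinetic read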
M5 PAM: potentiates acetylcholine response at human M5 receptor. P08912. CHO-K1 hM5, Fluo-8 calcium, ACh EC20 PAM; 0% = ACh EC20, 100% = ACh EC100. activation, % at 3 µM. 360,000 tested, 0.3% active. AID 624038;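 active = activation above the run cutoff, the mean activation of all test compounds plus 3 SD, cut at about 18% in these data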
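System: CHO-K1 hM5 cells. Reagent: acetylcholine, EC20 level. Compound dosing: single dose, 3 µM nominal final test concentration. Timing: Post-acetylcholine fluorescence recording 140 s. Detection: Fluo-8 calcium fluorescence. Read-out: % activation, ACh-normalized. Benchmarks: ACh EC20 and EC100 wells. Repeats: singlicate, one well per test compound.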
CHRM4 antagonist: CHRM4 antagonism in calcium assay; CHO-hM4 cells, ACh EC80, Fluo-8 calcium fluorescence; inhibition, % at 3 µM; 360,000 tested, 0.73% active;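 active = inhibition above its plate's cutoff, the mean inhibition of sample wells plus 3 SD, cut at about 27% in these data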
CHRM5 antagonist: antagonists of human muscarinic M5 receptor (CHRM5); 360,000 tested, 0.59% active; CHO-hM5 cells, Fluo-8 calcium fluorescence, ACh EC80; inhibition, % at 3 µM;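 active = inhibition above a per-plate cutoff, the mean of that plate's test compounds plus 3 SD, cut at about 27% in these data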
CHRM4 PAM: CHRM4 positive allosteric modulation; P08173; CHO-K1 hM4/Gqi5, Fluo-8 calcium fluorescence, ACh EC20; 0% = ACh EC20, 100% = maximal ACh; activation, % at 3 µM; 360,000 tested, 0.4% active;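 active = activation above its plate's cutoff, the mean activation of sample wells plus 3 SD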
A number is an active result; - = inactive. Most compounds without a hit are left out; they make up all but 1.8% or so of the library.

SMILES | M4 ag | CHRM5 agonist | M5 PAM | CHRM4 antagonist | CHRM5 antagonist | CHRM4 PAM
CC(C)CN=Cc1c(O)c([N+](=O)[O-])cc2oc3c(c12)CCCC3 | - | - | - | - | - | -
CCOC(=O)COc1ccccc1/C=C\[N+](=O)[O-] | - | - | - | 27 | - | -
CCOC(=O)C(=CN=C(N)Nc1nc2ccccc2o1)C(=O)OCC | - | - | - | - | - | 20
CCCS(=O)(=O)N1CCC(C(=O)N2CCCC2)CC1 | - | - | 20.9 | - | - | -
CCN(CC)CCN1C(=O)c2ccccc2NC1c1ccc(F)cc1 (configuration not stated) | - | - | - | - | - | -
Cc1ccc(-c2csc(Nc3ccccn3)n2)cc1 | - | - | - | - | - | 14
CCOC(=O)[C@]12CCCC=C1N(Cc1ccc(Cl)cc1Cl)C(=O)[C@H](CC(=O)NCCc1ccccc1OC)C2 | - | - | - | - | - | -
c1ccc(-c2nc3ccccc3[nH]2)cc1 | - | - | - | - | - | -
Cc1cc(C(=O)NCCC2=CCCCC2)ccc1[N+](=O)[O-] | - | - | - | - | - | -
CC12CCC3C(=CCc4cc(O)ccc43)C1CC(=NO)C2O (configuration not stated) | - | 24.0 | - | - | - | -
S=c1ncc2[nH]c(=S)[nH]c2[nH]1 | - | - | - | - | - | -
COc1ccc(/C(O)=C2\C(=O)C(=O)N(c3cc(C)on3)C2c2ccc(OC)c(OC)c2)cc1OC (configuration not stated) | - | - | - | - | - | -
CC1CCN(CC(=O)Nc2ccc(S(=O)(=O)NC3CC3)cc2)CC1 | - | - | - | - | - | -
CCN1CCN(CC(=O)Nc2ccc(C(C)=O)cc2)CC1 | - | - | - | - | - | -
COc1ccc(OC)c(-c2cc(C(=O)Nc3ccccc3C(N)=O)c3ccccc3n2)c1 | - | - | - | 30.8 | - | -
O=[N+]([O-])c1ccc(N2CCN(C(=S)Nc3ccc(F)cc3)CC2)cc1 | - | - | - | - | - | -
Cc1ccccc1CC(=O)N1CC(C)OC(C)C1 (configuration not stated) | - | - | - | - | - | -
Cc1ccccc1C(=O)NNC(=O)CCC(=O)Nc1cccc(Cl)c1C | - | - | 19 | - | - | -
CCOC(=O)N1CCN(C(=O)c2cc3c(-c4cccc(OC)c4)nn(C)c3s2)CC1 | - | - | - | - | - | -
CCOc1ccc(Cl)cc1S(=O)(=O)N1CCC(C(=O)NCc2ccncc2)CC1 | - | - | - | - | - | -
O=C(O)c1cccc(NC(=O)c2ccccc2)c1 | - | - | - | - | - | -
CCN(CC)S(=O)(=O)c1ccc(S(=O)(=O)N2CCN(C(=O)c3ccco3)CC2)cc1 | - | - | - | 29.4 | - | -
CC[C@]12c3[nH]c4ccccc4c3CCN1C(=O)C(CC(=O)NCc1cccc(C(F)(F)F)c1)C[C@@H]2C(=O)N1CCN(C(=O)c2ccco2)CC1 (some centres not stated) | - | - | - | - | - | -
CCOC(=O)[C@]12CCCC=C1N(Cc1ccc(Cl)cc1Cl)C(=O)[C@H](CC(=O)NCc1cccc3ccccc13)C2 | - | - | - | - | - | -
CCSc1nc(C)nc2sc(C)c(C)c12 | - | - | - | - | - | -
SMILES | M4 ag | CHRM5 agonist | M5 PAM | CHRM4 antagonist | CHRM5 antagonist | CHRM4 PAM
CN(CC(=O)NCCc1ccc(S(N)(=O)=O)cc1)CC(=O)Nc1ccc(Cl)c(C(F)(F)F)c1 | - | - | - | - | - | 23
CN(C)/C=C/c1onc(-c2c(F)cccc2Cl)c1C#N | - | - | 28 | - | - | -
COc1ccc(NC(=O)C2(N(C(=O)Cn3nnnc3N)c3ccc(OC)cc3)CCCCC2)cc1 | - | - | - | - | - | -
Cc1ccccc1NC(=S)NC(=O)/C=C/c1ccco1 | - | - | 22.0 | - | - | -
CCOC(=O)C(C)Oc1ccc(NC(=O)C(Cl)Cl)cc1 (configuration not stated) | - | - | - | - | - | -
COc1cccc(C(=O)NC2CC(C)(C)Cc3c2cnn3-c2cccc(F)c2)c1OC (configuration not stated) | - | - | - | - | 28 | -
CCCNC(=O)C1(C)CCCN(C(=O)Cc2ccc3ccccc3c2)C1 (configuration not stated) | - | - | - | - | - | -
Cc1nc2ccc(NS(=O)(=O)c3ccc4c(c3)OCCO4)cc2s1 | - | - | - | 27 | - | -
Cc1ccccc1CN1CCN(CC2CC3C=CC2C3)CC1 (configuration not stated) | - | - | - | 44 | - | -
CCC(C)N1CNc2c(c(=O)[nH]c(=S)n2-c2cccc(C)c2)C1 (configuration not stated) | - | - | 22.8 | - | 35.3 | -
Cc1nc(NC(=O)c2ccco2)sc1-c1csc(Nc2ccc(Cl)cc2)n1 | - | 43 | - | - | - | -
COc1cc(NS(=O)(=O)c2ccc(-c3ccc(=O)[nH]n3)o2)cc(OC)c1OC | - | - | - | - | - | -
Cn1cc(C(=O)c2cccc(Cl)c2Cl)cc1C(=O)O | - | - | 20.7 | - | - | -
CC(OC(=O)CCC(=O)c1cccs1)C(=O)NC1CCCCC1C (configuration not stated) | - | - | - | - | - | -
CN(CCc1ccccc1)C(=O)CCc1nnc(Cc2ccc3c(c2)OCO3)o1 | - | - | - | - | - | -
COc1ccc(N2CCN(S(=O)(=O)c3ccc4c(c3)CC(C)N4C(=O)C3CC3)CC2)cc1 (configuration not stated) | - | - | - | - | 27 | -
COc1ccccc1N(C(C)=O)C1=C(Cl)C(=O)c2ccccc2C1=O | - | - | - | 90 | 35 | -
Cc1ccc2c(C(=O)CN3CCOCC3)c(C)[nH]c2c1 | - | - | 25 | - | - | -
CCN(CC(=O)Nc1ccc(NC(C)=O)cc1)C(=O)c1cc([N+](=O)[O-])ccc1Sc1ccc(Cl)cc1 | - | - | - | - | - | -
Cn1c(=O)c2c(nc(CN3CCN(C(=O)c4ccco4)CC3)n2CC(=O)C(C)(C)C)n(C)c1=O | - | - | - | - | - | -
COc1ccccc1OCc1ccc(C(=O)N2CCCCC2)o1 | - | - | 22.2 | - | - | 34.0
COc1ccc(OC)c(S(=O)(=O)N2CCCC(C(=O)N3CCCCCC3)C2)c1 (configuration not stated) | - | - | - | - | - | -
CCn1c2ccccc2c2nnc(SCCN3CCCCC3)nc21 | - | - | - | 27.6 | - | -
COc1cc(NC(=O)CN(C)S(=O)(=O)c2ccc(C)cc2)cc(OC)c1 | - | - | - | - | - | 18
CC1(C(=O)NS(=O)(=O)c2ccccc2C(F)(F)F)CCN1C(=O)COc1ccc(Cl)cc1 (configuration not stated) | - | - | - | - | - | -
